Results from different studies.
Each line is one published result; the experiments were not run side by side.
Read-out: enzyme activity
Action: inhibitor
INSR: Insulin receptor (INSR, Homo sapiens, UniProt P06213)
INSR phosphorylated: Insulin receptor, phosphorylated (INSR, Homo sapiens, UniProt P06213)

| SMILES | target | technique | tested at | remaining activity [%] |
| --- | --- | --- | --- | --- |
| CC(C)(C)c1nc(-c2cccc(NS(=O)(=O)c3c(F)cccc3F)c2F)c(-c2ccnc(N)n2)s1 | INSR | radiometric | 1 µM | 108 |
| CCCOc1ccc(OC)c(F)c1C(=O)c1ccc(C(=O)N[C@@H]2CNC[C@H]2NC(=O)c2ccc3[nH]ncc3c2)cc1 | INSR phosphorylated | – | 10 µM | 98 |
| Cn1c(=O)n(-c2ccc(C(C)(C)C#N)cc2)c2c3cc(-c4cnc5ccccc5c4)ccc3ncc21 | INSR | – | 10 µM | 99 |
| CCN(CC)c1ccc(C2=NNC(=O)CC2C)cc1[N+](=O)[O-] (stereo not drawn) | INSR phosphorylated | – | 10 µM | 95 |
| COc1cc(Cl)c(C(=O)N[C@@H](CN[C@H]2CC[C@@H](N)CC2)Cc2ccc(C#N)cc2)cc1-c1ccc(CN[C@H](C)c2ccc(C)cc2)o1 | INSR phosphorylated | – | 1 µM | 100 |
| Oc1cccc(-c2nc(N3CCOCC3)c3oc4ncccc4c3n2)c1 | INSR | – | 10 µM | 80 |
| Cc1sc(C(=O)NC2COC2)cc1-n1cc(NC(=O)Nc2c(F)cccc2Cl)cn1 | INSR | – | 10 µM | 85.5 |
| Cc1[nH]c(/C=C2\C(=O)Nc3ccc(F)cc32)c(C)c1C(=O)N[C@H]1CCN(C(=O)N(C)C)C1 | INSR | – | 0.1 µM | 132 |
| CC(C)(C)C(=O)c1sc(NC2CCCCC2)nc1N | INSR | – | 10 µM | 93 |
| Cc1cnc(NC2CCOCC2)nc1-n1cnc(C(=O)NC(CN)c2cc(F)cc(Cl)c2)c1 (stereo not drawn) | INSR | radiometric | 1 µM | 103 |
| CC(C)(O)[C@H]1CC[C@H](Nc2ccc3ncc(-c4cccc(C(F)(F)F)c4)n3n2)CC1 | INSR | – | 1 µM | 102 |
| COc1cc(Nc2cnc(C#N)c(O[C@H](C)CN(C)C)n2)ncc1-c1cnn(C)c1 | INSR | radiometric | 10 µM | 84 |
